# A selection: hits, their analogues and other compounds. The true share with any hit is near 3.2%.
# LEDGF integ inh: blocks HIV-1 LEDGF/p75-dependent DNA integration; TR-FRET IN-LEDGF/p75 DNA integration, Eu/Cy5; inhibition, % at 3.7 µM; 370,000 tested, 0.64% active; AID 743269;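 active means inhibition above the screen-wide mean plus 3 SD, cut at about 13% in these data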;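 further: signal is the Cy5 over europium emission ratio at 671 and 618 nm; 0% = plate median of compound wells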
# HTRA1 inhibitor: inhibitors of human serine peptidase HTRA1 | Q92743 | recombinant HTRA1, FP-rhodamine activity-based probe, fluorescence polarization | inhibition, % at 5.96 µM | 340,000 tested, 0.5% active | AID 504803; in the data active means inhibition above about 36%;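 further: 0% = enzyme with DMSO and 100% = wells lacking enzyme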
# DAGLB inh: diacylglycerol lipase beta (human) inhibition; Q8NCG7; HEK293T DAGLB membrane lysate, EnzChek fluorogenic substrate; inhibition, % at 5.17 µM; 340,000 tested, 0.059% active; in the data active means inhibition above about 34%;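 further: 0% = enzyme with vehicle and 100% = wells lacking enzyme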
# ABHD4 inh: inhibitors of mouse ABHD4; AID 720543; purified mABHD4, FP-Rh probe fluorescence polarization; Q8VD66; inhibition, % at 8.92 µM; 370,000 tested, 0.54% active;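 active means inhibition exceeding the mean over every tested compound plus 3 SD, cut at about 30% in these data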;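 further: 0% = plate median of compound wells and 100% = S159A mutant with DMSO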
# Target sequence (Q8VD66 whole entry, looked up): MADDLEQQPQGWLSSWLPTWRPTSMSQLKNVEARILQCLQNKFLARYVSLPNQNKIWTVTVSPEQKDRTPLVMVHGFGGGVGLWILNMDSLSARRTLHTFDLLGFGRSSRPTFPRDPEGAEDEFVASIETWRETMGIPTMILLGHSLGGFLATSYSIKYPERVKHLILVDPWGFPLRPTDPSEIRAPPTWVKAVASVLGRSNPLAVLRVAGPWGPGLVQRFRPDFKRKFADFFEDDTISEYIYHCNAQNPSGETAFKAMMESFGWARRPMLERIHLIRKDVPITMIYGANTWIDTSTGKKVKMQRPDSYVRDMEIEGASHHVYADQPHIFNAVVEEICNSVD
#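 Test system: mABHD4 protein | Buffer or medium: HEPES pH 7.0 buffer, 150 mM NaCl, 0.01% Pluronic F-127 | Probe or stimulus: FP-Rh fluorescent activity-based probe, added after compound pre-incubation | Timing: Pre-incubation 45 min, probe exposure 60 min, at 25 °C | Technique: Fluorescence polarization, excitation 525 nm, emission 598 nm, BODIPY TMR filters | Repeats: Single well per compound (singlicate)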
# rCAG binder: r(CAG) repeat RNA binding. 370,000 tested, 1.3% active. TO-PRO-1 dye displacement fluorescence. inhibition, % at 3 µM;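 active means inhibition above the plate cutoff, the mean of all test compounds on that plate plus 3 SD, cut at about 35% in these data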;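 further: 0% = DMSO alone and 100% = 100 µM mitoxantrone as full dye displacement; higher means more dye released from RNA so lower well fluorescence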
# PRMT1 inh: blocks human protein arginine methyltransferase 1; 370,000 tested, 1.3% active; recombinant PRMT1, activity-based probe fluorescence polarization; AID 652257; Q99873; inhibition, % at 2.79 µM;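 active means inhibition above about 21% made by adding two undisclosed values, limit read from the data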
# Target sequence (Q99873 whole entry, looked up): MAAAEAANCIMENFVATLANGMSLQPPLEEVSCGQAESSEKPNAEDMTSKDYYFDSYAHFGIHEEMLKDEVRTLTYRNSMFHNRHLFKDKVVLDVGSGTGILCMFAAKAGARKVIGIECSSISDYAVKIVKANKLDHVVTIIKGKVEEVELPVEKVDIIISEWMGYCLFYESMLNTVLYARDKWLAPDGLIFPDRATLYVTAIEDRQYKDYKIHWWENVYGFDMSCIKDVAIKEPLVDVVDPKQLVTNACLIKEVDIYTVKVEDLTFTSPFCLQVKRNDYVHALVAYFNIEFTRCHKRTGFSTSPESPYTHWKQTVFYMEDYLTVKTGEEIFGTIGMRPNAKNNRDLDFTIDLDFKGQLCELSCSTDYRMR
# HTRA1 conf: HTRA1 (human) inhibition, confirmation. shares compounds with HTRA1 inhibitor. recombinant HTRA1, FP-rhodamine activity-based probe, fluorescence polarization. inhibition, % at 5.96 µM. 1,600 tested, 66% active;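 active means mean inhibition over three repeats above a set limit taken from the earlier primary screen, cut at about 37% in these data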;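 further: 0% = HTRA1 with DMSO and 100% = wells lacking HTRA1; inhibitors block probe binding so polarization drops and inhibition rises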
# rCAG bind conf: r(CAG) RNA repeat binding, confirmation; inhibition, % at 3 µM; AID 652065; TO-PRO-1 dye displacement fluorescence; 4,300 tested, 70% active; shares compounds with rCAG binder;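 active means inhibition above a per-plate cutoff, the mean inhibition of sample wells plus 3 SD, cut at about 35% in these data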;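 further: loss of TO-PRO-1 fluorescence as compound displaces dye from 1x1 AA loop RNA; 0% = DMSO only wells and 100% = 100 µM mitoxantrone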
# dCAG dye counter: DNA CAG dye complex inhibition counter-screen; shares compounds with rCAG binder; inhibition, % at 3 µM; 4,300 tested, 94% active; d(CAG) DNA oligo TO-PRO-1 dye displacement, fluorescence;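 active means inhibition above its plate's cutoff, the mean test-well inhibition plus 3 SD, cut at about 4.8% in these data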;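 further: 0% = DNA dye mix with DMSO and 100% = 100 µM mitoxantrone; hits displace the dye from DNA and so lower well fluorescence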
# DNA CAG DR: disrupts DNA CAG TO-PRO-1 complex in dose response. shares compounds with rCAG binder. DNA CAG/GTC duplex TO-PRO-1 dye displacement fluorescence. IC50, µM. AID 686960. 250 tested, 20% active; in the data active means IC50 below about 10 µM
# mABHD4 conf: confirmation of mouse ABHD4 inhibitors | AID 720658 | inhibition, % at 8.92 µM | shares compounds with ABHD4 inh | 1,800 tested, 55% active | purified mABHD4, FP-Rh probe fluorescence polarization;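 active means mean inhibition across replicates above the hit cutoff set in the primary screen, cut at about 30% in these data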;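 further: 0% = wild-type ABHD4 with DMSO and 100% = catalytically dead S159A mutant with DMSO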
# IN multimer up: counter-screen for LEDGF/p75 integration inhibitors: HIV-1 integrase multimerization activators; shares compounds with LEDGF integ inh; TR-FRET HIV-1 integrase multimerization, biochemical; activation, % at 7.7 µM; 2,000 tested, 17% active; AID 1053131; in the data active means activation above about 8.9%
# TR-FRET interf: TR-FRET optical interference, LEDGF/p75 integration counter-screen | shares compounds with LEDGF integ inh | TR-FRET optical interference counterscreen, HIV-1 IN multimerization | inhibition, % at 7.7 µM | 2,000 tested, under 10 active | AID 1053135;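 active means inhibition above the mean over all tested compounds plus 3 SD, which no compound reached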;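 further: 0% = integrase with antibodies and DMSO and 100% = antibodies without integrase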
# IN-LEDGF confirm: LEDGF/p75-dependent HIV-1 integration inhibition, confirmation | 2,000 tested, 36% active | shares compounds with LEDGF integ inh | AID 1053136 | TR-FRET LEDGF/p75-dependent HIV-1 integration, biochemical | inhibition, % at 3.7 µM; in the data active means inhibition above about 14%
# The depositor's hits bear a star; i = inactive; · = no result given; + = active, no number.
SMILES,LEDGF integ inh,HTRA1 inhibitor,DAGLB inh,ABHD4 inh,rCAG binder,PRMT1 inh,rCAG bind conf,dCAG dye counter,others
CCCC(=Nc1ccc(N)cc1)C1=C(O)C(C(=O)OC)C(C)(C)CC1=O (stereo unspecified),54*,61*,8,79*,22,16,·,·,HTRA1 conf=59*;mABHD4 conf=14;IN multimer up=21*;TR-FRET interf=-75;IN-LEDGF confirm=5
CC(=O)c1ccc(NC(=O)CCNC(=O)c2ccc(Cl)cc2)cc1,-4,-4,2,2,-2,-4,·,·,
CC(C)c1ccc(CNc2ccc(N3CCOCC3)cc2)cc1,11,57*,9,30*,5,4,·,·,HTRA1 conf=6;mABHD4 conf=16
O=[N+]([O-])c1cc(/C=N\Nc2nc(-c3ccccc3)cs2)ccc1O,2,47*,28,42*,66*,11,54*,23*,HTRA1 conf=50*;mABHD4 conf=61*
COc1ccc(/C=N/NC(=O)CN(Cc2ccccc2)S(=O)(=O)c2ccc3c(c2)OCCO3)cc1,3,-64,3,-23,4,-1,·,·,
COc1ccc(S(=O)(=O)N2CCCCC2)cc1NC(=O)CCc1nc2ccccc2c(=O)[nH]1,-4,-2,2,2,2,1,·,·,
O=C(c1ccco1)N1CCN(C2=NS(=O)(=O)c3ccccc32)CC1,-1,0,1,8,0,2,·,·,
O=c1[nH]c(Nc2ccccc2)cc2cc(Br)ccc12,35*,5,-5,22,37*,12,14,15*,IN multimer up=2;TR-FRET interf=-6;IN-LEDGF confirm=58*
O=C(CSc1nnnn1-c1ccc(F)cc1)c1ccc(O)c(O)c1,-7,41*,16,30*,20,4,·,·,HTRA1 conf=53*;mABHD4 conf=15
Cc1ccc(S(=O)(=O)/N=C2/NC(=O)/C(=C\c3cc(Br)cc(Br)c3O)S2)cc1,·,-73,21,·,·,·,·,·,
Cc1c(C(=O)N(C)C)sc2nc(-c3ccccn3)[nH]c(=O)c12,-24,-1,-1,-1,2,8,·,·,
Cn1cc(C(=O)N/N=C/c2c(O)ccc3ccccc23)ccc1=O,2,62*,6,31*,7,-3,·,·,HTRA1 conf=42*;mABHD4 conf=30*
CSc1nnc(NC(=O)C23CC4CC(CC(C4)C2)C3)s1,1,-11,-1,-5,-3,1,·,·,
O=C(CSc1nc2nc3c(cc2c(=O)n1-c1ccccc1)CCCC3)Nc1cccc2ccccc12,-2,-26,-1,-15,14,1,·,·,
O=S(=O)(Nc1ccc(N=Nc2ccc(O)c3ccccc23)cc1)c1ccccc1,2,44*,31,-3,67*,6,65*,32*,HTRA1 conf=31
CSc1nsc(/C=C/Nc2ccc(O)cc2C)c1C#N,8,74*,9,59*,31,53*,·,·,HTRA1 conf=-10;mABHD4 conf=7
CCCC(C(=O)NCC1CCCO1)N(C(=O)CNS(=O)(=O)c1ccccc1)c1ccc(F)cc1 (stereo unspecified),-3,7,-4,1,-7,0,·,·,
Cn1c(=O)c(NCCc2ccccc2)c2c3c(cccc31)C(=O)c1ccccc1-2,0,146*,i,198*,-82,+,·,·,HTRA1 conf=149*;mABHD4 conf=+
O=C(COC(=O)c1ccccc1NC(=O)c1ccco1)Nc1ncc(Cl)cc1Cl,3,-31,2,-13,6,-1,·,·,
Cc1cccc2sc(NNC(=O)c3ccc(S(=O)(=O)N4CC(C)CC(C)C4)cc3)nc12 (stereo unspecified),12,60*,-14,-2,66*,2,63*,30*,HTRA1 conf=41*
Cc1c2ccccc2nc2c(F)c(NCCO)c(F)c(F)c12,14*,67*,-3,58*,5,27*,·,·,HTRA1 conf=28;mABHD4 conf=52*;IN multimer up=5;TR-FRET interf=-19;IN-LEDGF confirm=3
CC(/C=N/NC(=O)c1ccc(CN2c3cccc4cccc(c34)S2(=O)=O)cc1)c1ccccc1 (stereo unspecified),1,-22,-3,-25,17,-4,·,·,
CCCn1nc([N+](=O)[O-])c(C(C#N)c2nc3ccccc3o2)c(Cl)c1=O (stereo unspecified),3,69*,70*,80*,80*,22*,77*,37*,HTRA1 conf=83*;mABHD4 conf=95*
O=[N+]([O-])c1ccc2c([N+](=O)[O-])ccc3c2c1CC3,-1,54*,12,40*,19,17,·,·,HTRA1 conf=38*;mABHD4 conf=90*
CCC(C)[C@H](N)c1cn([C@@H](CCCCN)C(=O)N2CCNCC2)nn1 (stereo partly specified),-1,-15,3,-3,5,0,·,·,
SMILES,LEDGF integ inh,HTRA1 inhibitor,DAGLB inh,ABHD4 inh,rCAG binder,PRMT1 inh,rCAG bind conf,dCAG dye counter,others
COc1ccc(/C=N/NC(=O)c2nn(-c3ccccc3)c(=O)c3c(N)scc23)cc1,17*,21,2,46*,42*,22*,28,18*,mABHD4 conf=27;IN multimer up=6;TR-FRET interf=-23;IN-LEDGF confirm=17*
COc1ccc(C(=O)CC(=O)c2ccc(C(C)(C)C)cc2)cc1,-1,4,-9,-8,2,4,·,·,
Cc1ccccc1NC(=O)NC1(C(=O)N2CCOCC2)CCCCC1,5,6,-1,-4,-3,0,·,·,
Cc1c2ccccc2nc2c(F)c(NC(C)C)c(F)c(F)c12,13*,57*,6,47*,24,19,·,·,HTRA1 conf=26;mABHD4 conf=27;IN multimer up=1;TR-FRET interf=-5;IN-LEDGF confirm=4
NS(=O)(=O)c1cccc(NC(=O)c2ccc3nc[nH]c3c2)c1,5,7,1,6,6,-3,·,·,
COCCN1C(=O)/C(=C/c2ccc(OCc3ccc(C(=O)O)cc3)c(OC)c2)SC1=Nc1ccccc1,1,-7,2,-33,29,-2,·,·,
